Published values of several laboratories.
Protocols differ between the studies behind these lines.
Cell line: Vero
Read-out: cell growth or viability

CN(C)c1ncnc2c1ncn2[C@@H]1O[C@H](CCl)[C@@H](NC(=O)[C@H](CSC(c2ccccc2)c2ccccc2)NC(=O)OC(C)(C)C)[C@H]1O gave a CC50 of greater than 100 µM (MTT).
O=C(NNC(=O)c1cc2ccccc2s1)c1ccc([N+](=O)[O-])o1 has a CC50 of 75 µM (MTT; 48 h).
The CC50 of CO[C@@]12[C@H](COC(N)=O)C3=C(C(=O)C(C)=C(N)C3=O)N1C[C@@H]1N[C@@H]12 is reported as 0.39 µM (resazurin).
For COC(=O)COc1c(Cc2cc(C(C)(C)CC(C)(C)C)cc(-n3nc4ccccc4n3)c2OCC(=O)OC)cc(C(C)(C)CC(C)(C)C)cc1-n1nc2ccccc2n1, the viability was 89.5% (MTT; 10 µM, 48 h).
With CN1CCN(c2cnc3c(cc(C(=O)NCc4ccc(Cl)cc4)c(=O)n3CC(=O)N3CC(C)(F)C3)n2)C1=O the CC50 was greater than 40 µM (CCK-8; 5 days).
O=C(Cn1ccnc1[N+](=O)[O-])NCc1ccccc1 gave a CC50 of 142 µM (MTT).
With CC1(F)CN(C(=O)Cn2c(=O)c(C(=O)NCc3ccc(Cl)cc3)cc3nc(N4CCNC4=O)cnc32)C1 the CC50 was greater than 40 µM (CCK-8; 5 days).
With CCCN(CCc1cccs1)[C@H]1CCc2c(O)cccc2C1 the CC50 was 9.48 µM (resazurin).
